ChEMBL document CHEMBL5154918, “Synthesis and Biological Characterization of a Series of 2-Sulfonamidebenzamides as Allosteric Modulators of MrgX1” (ACS Med Chem Lett, 2022)
pEC50: −log10 of the molar value.

How the values were obtained:
[1] = target: T1, Mas-related G-protein coupled receptor member X1 (Homo sapiens, UniProt Q96LB2); assay: Positive allosteric modulator activity at human MRGPRX1 expressed in HEK293 cells assessed as maximal efficacy at 5 uM in presence of BAM8-22 by Fluo4-dye based FLIPR assay relative to control; assay type: cell-based
[2] = target: T1, Mas-related G-protein coupled receptor member X1; assay: Positive allosteric modulator activity at human MRGPRX1 expressed in HEK293 cells in presence of BAM8-22 by Fluo4-dye based FLIPR assay; assay type: cell-based
In short: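 HEK293 cells expressing MrgX1. Compounds tested in the presence of 10 nM BAM8-22. Emax normalized to control compound ML382; mean ± SEM of n = 2 experiments.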

[3] = Microsomal stability in human liver microsomes assessed as intrinsic clearance; assay type: ADME, Microsome; conditions: read-out: CLH
In short: (§1)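 Intrinsic clearance measured in human and mouse liver microsomes. Hepatic clearance predicted from it with the well-stirred organ CL model, binding terms excluded.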

[4] = Microsomal stability in mouse liver microsomes assessed as intrinsic clearance; assay type: ADME, Microsome; conditions: read-out: CLH; in short: as §1
[5] = Plasma protein binding in human assessed as unbound fraction; assay type: ADME, cell-free; conditions: read-out: PPB
In short: (§2)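 Equilibrium dialysis in human and mouse plasma; results expressed as […] fraction unbound.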

[6] = Plasma protein binding in mouse assessed as unbound fraction; assay type: ADME, cell-free; conditions: read-out: PPB; in short: as §2
[7] = filed as positive allosteric modulator

T1 sequence (Q96LB2 whole entry): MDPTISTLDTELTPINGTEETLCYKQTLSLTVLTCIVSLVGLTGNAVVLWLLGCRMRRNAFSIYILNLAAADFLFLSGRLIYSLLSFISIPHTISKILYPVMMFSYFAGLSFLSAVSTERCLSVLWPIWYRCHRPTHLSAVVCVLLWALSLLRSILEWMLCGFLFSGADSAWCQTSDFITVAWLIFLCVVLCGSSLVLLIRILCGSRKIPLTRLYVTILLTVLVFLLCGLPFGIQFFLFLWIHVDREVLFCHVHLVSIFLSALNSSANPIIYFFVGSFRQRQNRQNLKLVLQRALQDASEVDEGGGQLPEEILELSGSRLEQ

| Emax [1, 7] [%] | pEC50 [2] | Emax [1] [%] | SMILES | further results |
| --- | --- | --- | --- | --- |
| 108 | 6.66 | – | CCOc1ccccc1NC(=O)c1cc(C)ccc1NS(=O)(=O)CC | – |
| 67.6 | 6.07 | – | CCOc1ccccc1NC(=O)c1ccc(F)cc1NS(=O)(=O)C1CC1 | – |
| – | – | 7.4 | O=C(Nc1cccc2c1OCO2)c1ccccc1NS(=O)(=O)C1CC1 | – |
| – | – | -15.6 | COc1ccc(NC(=O)c2ccccc2NS(=O)(=O)C2CC2)cc1 | – |
| 103 | 6.04 | – | O=C(Nc1ccccc1OCC(F)(F)F)c1cc(Cl)ccc1NS(=O)(=O)C1CC1 | – |
| – | – | 12.7 | CCOc1ccccc1CNC(=O)c1ccccc1NS(=O)(=O)C1CC1 | – |
| 136 | 7.51 | – | CCOc1ccc(F)cc1NC(=O)c1cc(F)ccc1NS(=O)(=O)CC | CLint scaled [3]: 69.1 mL/min/kg; CLint scaled [4]: 1240 mL/min/kg; fraction unbound [5]: 0.002; fraction unbound [6]: 0.001 |
| – | – | -5.7 | CCOc1ccccc1Nc1nn(S(=O)(=O)C2CC2)c2ccccc12 | – |
| – | – | 6.7 | CCOc1ccccc1-c1nnc(-c2ccccc2NS(=O)(=O)C2CC2)o1 | – |
| 80.1 | 5.50 | – | O=C(Nc1ccccc1OC1CCCC1)c1ccccc1NS(=O)(=O)C1CC1 | – |
| – | – | 6.8 | O=C(c1ccccc1NS(=O)(=O)C1CC1)N1CCCc2ccccc21 | – |
| – | – | -44.4 | CCOc1ccccc1NC(=O)c1cccc(NS(=O)(=O)C2CC2)c1 | – |
| – | 5.05 | 37.9 | O=C(Nc1cccc2c1OCCO2)c1ccccc1NS(=O)(=O)C1CC1 | – |
| 61.5 | 5.87 | – | O=C(Nc1ccccc1OCC1CC1)c1ccccc1NS(=O)(=O)C1CC1 | – |
| – | – | 29.7 | CCOc1ccccc1NC(=O)c1cc2ccccc2cc1NS(=O)(=O)C1CC1 | – |
| 104 | 7.26 | – | CCOc1ccc(F)cc1NC(=O)c1cc(Cl)ccc1NS(=O)(=O)C1CC1 | CLint scaled [3]: 138 mL/min/kg; CLint scaled [4]: > 2400 mL/min/kg; fraction unbound [5]: 0.001; fraction unbound [6]: 0.003 |
| 80.8 | 6.30 | – | CCCOc1ccccc1NC(=O)c1ccccc1NS(=O)(=O)C1CC1 | CLint scaled [3]: 116 mL/min/kg; CLint scaled [4]: 4890 mL/min/kg; fraction unbound [5]: < 0.003; fraction unbound [6]: 0.015 |
| – | – | 7.5 | CCOc1ccccc1-c1nnc(-c2ccccc2NS(=O)(=O)C2CC2)[nH]1 | – |
| – | – | -25.6 | CC1(C)Oc2cccc(NC(=O)c3ccccc3NS(=O)(=O)C3CC3)c2O1 | – |
| – | – | -11.7 | CCOc1ccccc1Nc1nn(S(=O)(=O)C2CC2)c2ncccc12 | – |
| – | – | 36.1 | CCOc1ccccc1NC(=O)c1ccc(Cl)cc1NS(=O)(=O)C1CC1 | – |
| – | – | 29.1 | O=C(Nc1ccccc1OCC(F)(F)F)c1ccc(F)cc1NS(=O)(=O)C1CC1 | – |
| 100 | 6.91 | – | CCOc1ccccc1NC(=O)c1ccccc1NS(=O)(=O)C1CC1 | CLint scaled [3]: 61.9 mL/min/kg; CLint scaled [4]: 1060 mL/min/kg; fraction unbound [5]: 0.004; fraction unbound [6]: 0.017 |
| – | – | 8.9 | CCOc1ccccc1NC(=O)c1ccc2ccccc2c1NS(=O)(=O)C1CC1 | – |
| 100 | 6.36 | – | CCS(=O)(=O)Nc1ccc(F)cc1C(=O)Nc1ccccc1OCC(F)(F)F | – |
| – | – | -11.9 | COc1ccccc1N(C)C(=O)c1ccccc1NS(=O)(=O)C1CC1 | – |
| 95 | 6.30 | – | O=C(Nc1ccccc1OCC(F)(F)F)c1ccccc1NS(=O)(=O)C1CC1 | CLint scaled [3]: 40.2 mL/min/kg; CLint scaled [4]: 979 mL/min/kg; fraction unbound [5]: 0.004; fraction unbound [6]: 0.022 |
| – | – | 2.7 | O=C(c1ccccc1NS(=O)(=O)C1CC1)N1CCOc2ccccc21 | – |
| – | – | 3.2 | CCOc1ccccc1NC(=O)c1ccc(C)cc1NS(=O)(=O)C1CC1 | – |
| 66.3 | 5.98 | – | Cc1cc2cccc(NC(=O)c3ccccc3NS(=O)(=O)C3CC3)c2o1 | CLint scaled [3]: 74.9 mL/min/kg; CLint scaled [4]: 1460 mL/min/kg; fraction unbound [5]: < 0.003; fraction unbound [6]: 0.026 |
